How the values were obtained:
Rattus norvegicus [1] = assay: Induction of lymphopenia in Lewis rat assessed as reduction in lymphocyte numbers at 0.1 mg/kg, po after 4 hrs by automatic hemacytometry relative to untreated control; assay type: functional; parameters: scale not given: the % may be the effect or the level left
Procedure, shortened: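 Male Lewis rats, 5 weeks old, 5 per group, given saline vehicle or 0.1 mg/kg compound orally. EDTA blood drawn before and 4 h after dosing. Lymphocytes counted by automatic hemacytometer; untreated rats also counted.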

Rattus norvegicus [2] = assay: Immunosuppressive activity in Lewis rat injected with WKAH/Hkm rat spleen cells assessed as inhibition of host versus graft reaction by measuring popliteal lymph nodes weight dosed orally at 5 mL/kg once daily for 4 successive days starting on day of spleen cell injection; assay type: functional; settings: po, read-out: ID50 (the source's name)
Procedure, shortened: (§1)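 Lewis rats received 1×10^7 WKAH/Hkm splenocytes intracutaneously into both hind footpads. Syngeneic controls received Lewis splenocytes. Compound suspended in 0.5% tragacanth, given orally at 5 mL/kg once daily for 4 days from the day of cell injection; 5 rats/group. Popliteal lymph node weight gain measured relative to allogeneic control. ID50 by least squares from at least three doses.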

[3] = Half life in Lewis rat at 1 mg/kg, po; assay type: ADME, organism-based; parameters: dose 1 mg/kg, route oral; settings: in vivo
Procedure, shortened: (§2)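 Single oral dose of 1.0 mg/kg parent compound in rats, n = 2 or 3. Plasma levels measured for parent and its phosphate. Cmax, AUC0-48 and T1/2 derived from plasma concentration. Half-life of phosphate taken from plasma phosphate level after dosing at 1.0 mg/kg p.o., n = 2.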

[4] = Drug metabolism in rat plasma assessed as compound phosphorylation at 100 ug/ml at 37 degC after 3 hrs by HPLC method; assay type: ADME, cell-free; settings: read-out: Drug metabolism
Procedure, shortened: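 Rat whole blood, citrate-treated, spiked with compound from 100 µg/mL DMSO stock and held 3 h at 37 °C. Methanol quench, centrifugation twice at 4 °C, reversed-phase HPLC with CH3CN/0.1% TFA gradient. Phosphorylation given as ratio of HPLC peak areas of phosphate to remaining parent.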

[5] = Cmax in rat at 1 mg/kg, po; assay type: ADME, organism-based; parameters: dose 1 mg/kg, route oral; settings: in vivo; procedure, shortened: as §2
[6] = AUC (0 to 48 hrs) in rat at 1 mg/kg, po; assay type: ADME, organism-based; parameters: time < 48 hr, dose 1 mg/kg, route oral; settings: plasma; procedure, shortened: as §2
[7] = Half life in rat at 1 mg/kg, po; assay type: ADME, organism-based; parameters: dose 1 mg/kg, route oral; settings: in vivo; procedure, shortened: as §2
[8] = Metabolic stability in rat hepatic microsomes assessed as parent compound remaining after 30 mins at 37 degC; assay type: ADME, microsome; settings: liver microsomes
Procedure, shortened: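 Compound incubated with rat hepatic microsomes for 30 min at 37 °C; percentage of compound remaining reported.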

[9] = molecular target: Sphingosine 1-phosphate receptor 1 (Homo sapiens, UniProt P21453); assay: Agonist activity at human S1P1 receptor expressed in CHOK1 cell membranes by [35S]GTPgammaS binding assay; assay type: functional, CHO-K1
Procedure, shortened: (§3)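 Membranes of CHO-K1 cells transfected with human S1P1 or S1P3. Phosphorylated compounds tested. Buffer: 50 mM HEPES pH 7.5, 100 mM NaCl, 5 mM MgCl2, 0.05 mg/mL saponin, with GDP and DTT. Started with [35S]GTPγS plus membrane, 60 min at room temperature, then filter harvest and scintillation counting. Binding expressed as % of 20 µM Sph-1-P response, blank-corrected, n = 2.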

[10] = molecular target: Sphingosine 1-phosphate receptor 3 (Homo sapiens, UniProt Q99500); assay: Agonist activity at human S1P3 receptor expressed in CHOK1 cell membranes by [35S]GTPgammaS binding assay; assay type: functional, CHO-K1; procedure, shortened: as §3
Homo sapiens = organism: Homo sapiens; assay: Selectivity index, ratio of EC50 for human S1P3 receptor to EC50 for human S1P1 receptor
Rattus norvegicus [11] = assay: Drug level in Wistar Imamichi rat at 1 to 30 mg/kg, po; assay type: ADME, organism-based; parameters: dose 1-30 mg/kg, route oral; settings: in vivo
Rattus norvegicus [12] = assay: Immunosuppressive activity in Lewis rat injected with WKAH/Hkm rat spleen cells assessed as inhibition of host versus graft reaction by measuring popliteal lymph nodes weight dosed orally at 1 mg/kg once daily for 4 successive days starting on day of spleen cell injection; assay type: functional; settings: route oral; procedure, shortened: as §1

Sequence of Sphingosine 1-phosphate receptor 1 (P21453 whole entry): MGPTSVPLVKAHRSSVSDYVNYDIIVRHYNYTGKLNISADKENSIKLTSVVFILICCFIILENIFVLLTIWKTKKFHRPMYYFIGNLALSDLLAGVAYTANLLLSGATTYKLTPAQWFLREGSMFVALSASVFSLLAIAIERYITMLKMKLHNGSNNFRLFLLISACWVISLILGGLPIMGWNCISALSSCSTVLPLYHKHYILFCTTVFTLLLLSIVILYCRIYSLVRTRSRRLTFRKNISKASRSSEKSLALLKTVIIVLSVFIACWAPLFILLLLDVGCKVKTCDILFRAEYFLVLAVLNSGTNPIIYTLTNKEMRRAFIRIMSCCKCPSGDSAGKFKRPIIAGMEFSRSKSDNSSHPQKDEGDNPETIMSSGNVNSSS
Sequence of Sphingosine 1-phosphate receptor 3 (Q99500 whole entry): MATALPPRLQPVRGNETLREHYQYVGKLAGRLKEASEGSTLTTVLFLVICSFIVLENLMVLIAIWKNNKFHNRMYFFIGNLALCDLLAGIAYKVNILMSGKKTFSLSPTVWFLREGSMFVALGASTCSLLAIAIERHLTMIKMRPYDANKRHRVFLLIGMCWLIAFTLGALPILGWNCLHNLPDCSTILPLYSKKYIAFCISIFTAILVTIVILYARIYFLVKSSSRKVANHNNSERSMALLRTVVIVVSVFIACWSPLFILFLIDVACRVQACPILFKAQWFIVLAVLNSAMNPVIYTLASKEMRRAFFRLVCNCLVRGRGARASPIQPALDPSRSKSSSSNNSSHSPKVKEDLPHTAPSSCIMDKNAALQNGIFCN

| SMILES | metabolised at 3 h, 100 ug/ml [4] | Cmax [5] | AUC(0-t) at 48 h [6] | half-life [7] | remaining at 0.5 h [8] | EC50 [9] | EC50 [10] | Ratio EC50 (Homo sapiens) | other results |
| --- | --- | --- | --- | --- | --- | --- | --- | --- | --- |
| Cc1ccc(CCCC(=O)c2ccc(COC[C@@](C)(N)CO)cc2)cc1.Cl | 39.5% | 13 ng/mL | 120 ng·h/mL | 5.7 h | 51% |  |  |  | Activity (Rattus norvegicus [1]): 39.5%; ED50 (Rattus norvegicus [2]): 0.27 mg/kg; half-life [3]: 7.8 h |
| Cc1ccc(CCCC(=O)c2ccc(COC[C@@](C)(N)COP(=O)(O)O)c(C)c2)cc1 |  | 104 ng/mL | 806 ng·h/mL | 4.3 h | 92% | 3 nM | 180 nM | 60 |  |
| CCCCCCCCc1ccc(CCC(N)(CO)CO)cc1 [FINGOLIMOD] |  |  |  |  | 97% |  |  |  | Activity (Rattus norvegicus [1]): 21%; ED50 (Rattus norvegicus [2]): 0.33 mg/kg; half-life [3]: 32 h |
| Cc1ccc(CCCC(=O)c2ccc(COC[C@@](C)(N)COP(=O)(O)O)cc2C)cc1 |  |  |  |  |  | 19 nM | > 20000 nM | > 1050 |  |
| Cc1ccc(CCCC(=O)c2ccc(COC[C@@](C)(N)CO)c(C)c2)cc1.Cl | 38.4% | 34 ng/mL | 200 ng·h/mL | 4.1 h | 36% |  |  |  | ED50 (Rattus norvegicus [2]): 0.43 mg/kg; Drug uptake (Rattus norvegicus [11]): Dose-dependent effect |
| Cc1ccc(CCCC(=O)c2ccc(COC[C@@](C)(N)COP(=O)(O)O)c(F)c2)cc1 |  |  |  |  |  | 2.8 nM | 60 nM | 21 |  |
| Cc1ccc(CCCC(=O)c2cc(C)c(COC[C@@](C)(N)CO)cc2C)cc1 | 6% |  |  |  |  |  |  |  | inhibition in vivo at 1 mg/kg (Rattus norvegicus [12]): 11% |
| Cc1ccc(CCCC(=O)c2ccc(COC[C@@](C)(N)CO)c(Cl)c2)cc1.Cl | 83.8% | 18 ng/mL | 144 ng·h/mL | 4.6 h | 38% |  |  |  | ED50 (Rattus norvegicus [2]): 0.39 mg/kg; Drug uptake (Rattus norvegicus [11]): Dose-dependent effect |
| Cc1ccc(CCCC(=O)c2cc(C)c(COC[C@@](C)(N)COP(=O)(O)O)cc2C)cc1 |  |  |  |  |  | 6.5 nM | > 20000 nM | > 3080 |  |
| CCc1cc(C(=O)CCCc2ccc(C)cc2)ccc1COC[C@@](C)(N)CO | 13.9% |  |  |  |  |  |  |  | inhibition in vivo at 1 mg/kg (Rattus norvegicus [12]): 10% |
| CCCCCCCCc1ccc(CC[C@](N)(CO)COP(=O)(O)O)cc1 [FTY720-P] |  |  |  |  | > 100% |  |  |  |  |
| Cc1ccc(CCCC(=O)c2cc(C)c(COC[C@@](C)(N)COP(=O)(O)O)c(C)c2)cc1 |  |  |  |  |  | 2.2 nM | 340 nM | 155 |  |
| Cc1ccc(CCCC(=O)c2ccc(COC[C@@](C)(N)COP(=O)(O)O)cc2)cc1 |  | 72 ng/mL | 799 ng·h/mL | 7.8 h | 92% | 7 nM | 200 nM | 29 |  |
| Cc1ccc(CCCC(=O)c2ccc(COC[C@@](C)(N)COP(=O)(O)O)c(Cl)c2)cc1 |  | 97 ng/mL | 658 ng·h/mL | 4.6 h | 86% | 4 nM | 220 nM | 55 |  |
| CCc1cc(C(=O)CCCc2ccc(C)cc2)ccc1COC[C@@](C)(N)COP(=O)(O)O |  |  |  |  |  | 2.3 nM | 12000 nM | 5220 |  |
